Data set [1] is described as follows: Selectivity ratio of total amyloid beta to amyloid beta 42. The essentials: (§1)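 HEK293 cells stably transfected with APP (Swedish plus London mutations, pcDNA3.1) treated with compound for 5 h; Aβ in conditioned medium read by MSD sandwich immunoassay: Aβ42 with TAG-G2-11/biotin-4G8, Aβ40 with TAG-G2-10/biotin-4G8, total Aβ with TAG-W02/biotin-4G8. IC50 from Aβ42; ratio is total Aβ over Aβ42.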

Data set [2] addresses Gamma-secretase. Put plainly: Inhibition of gamma secretase-mediated amyloid beta42 production in HEK293 cells. Format: cell-based, Homo sapiens. The essentials: as §1
Data set [3] relates to Brain. Put plainly: Drug level in rat brain at 30 mg/kg, po. Particulars: in vivo, read-out: Drug uptake.
Data set [4] relates to Plasma. Put plainly: Drug level in rat plasma at 30 mg/kg, po. Particulars: in vivo.
In data set [5] the test system is Rattus norvegicus. Put plainly: Reduction in amyloid beta 42 level in rat CSF at 100 mg/kg, po. Set-up: scale not given: the % may be the effect or the level left.
The subject of data set [6] is Rattus norvegicus. Put plainly: Reduction in amyloid beta 42 level in rat CSF at 30 mg/kg, po. Set-up: scale not given: the % may be the effect or the level left.
Data set [7] can be described thus: Drug level in rat brain at 10 mg/kg, po after 6 hrs. In kind it is ADME, organism-based. Set-up: dose 10 mg/kg, route oral. Particulars: read-out: Drug uptake. The essentials: (§2)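 Rats given a single 10 mg/kg oral dose. Plasma sampled over 0–6 h for AUC and Cmax, with the time of Cmax recorded. Brain level (ng/g) and brain:plasma concentration ratio taken at 6 h.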

A short description of data set [8]: Cmax in rat at 10 mg/kg, po after 2 hrs. To be noted: in vivo. Set-up: dose 10 mg/kg, route oral. Format: ADME, organism-based. The essentials:
as §2

Data set [9] in a line: AUC (0 to 6 hrs) in rat at 10 mg/kg, po. In kind it is ADME, organism-based. Further details: time < 6 hr, dose 10 mg/kg, route oral. To be noted: plasma. The essentials: as §2
Data set [10] is described as follows: Selectivity ratio of drug level in brain to plasma in rat at 10 mg/kg, po after 6 hrs. In kind it is ADME, organism-based. Set-up: dose 10 mg/kg, route oral. To be noted: read-out: BPR. The essentials:
as §2

Data set [11] in a line: AUC (0 to 6 hrs) in po dosed rat. In kind it is ADME, organism-based. Set-up: time < 6 hr, route oral. Particulars: plasma. The essentials:
as §2

Data set [12] in a line: Cmax in rat at 10 mg/kg, po after 1 hr. In kind it is ADME, organism-based. Set-up: dose 10 mg/kg, route oral. Particulars: in vivo. The essentials: as §2
The subject of data set [13] is Rattus norvegicus. Put plainly: Reduction in amyloid beta 42 level in po dosed rat CSF. Further details: scale not given: the % may be the effect or the level left.
Data set [14] concerns Mus musculus. As to the kind of experiment: Reduction in total amyloid beta level in CRND8 transgenic mouse plasma at 30 mg/kg, po. In kind it is functional. Further details: scale not given: the % may be the effect or the level left. The essentials: (§3)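 CRND8 transgenic mice dosed orally at 30 mg/kg. Plasma Aβ42 and total Aβ sampled 3 h after dosing.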
For data set [15], the system named is Mus musculus. As to the kind of experiment: Reduction in amyloid beta 42 level in CRND8 transgenic mouse cortical at 30 mg/kg, po. Further details: scale not given: the % may be the effect or the level left. In kind it is functional.
The test system of data set [16] is Mus musculus. Put plainly: Reduction in amyloid beta 42 level in transgenic CRND8 mouse plasma at 30 mg/kg, po. In kind it is functional. Further details: scale not given: the % may be the effect or the level left. The essentials: as §3

pIC50: −log10 of the molar value. Some results are limits rather than exact numbers.

In general, pIC50 refers to the negative decadic logarithm of the IC50, by convention in mol/L. A word on the Cmax: it is the peak of the concentration-time curve. One may read the AUC(0-t) as the area under the concentration-time curve up to a stated or last time point.

In the case of `COc1cc(/C=C2\N=C3NCC(c4ccc(F)cc4)N3C2=O)ccc1-n1cnc(C)c1` (racemic), the Ratio in data set [1] is 117. This molecule gave a pIC50 in [2] of 6.87.
In turn, `CCN1CCCC(c2ccc(F)cc2)N2C(=O)/C(=C/c3ccc(-n4cnc(C)c4)c(OC)c3)N=C12` (racemic) [listing 1 of 2 here] showed a pIC50 in [2] of 6.93.
Consider `COc1cc(/C=C2\N=C(N3CCCCC3)N([C@@H](C)c3ccc(F)cc3)C2=O)ccc1-n1cnc(C)c1`, for which the Ratio in data set [1] worked out at 21. The same molecule had a negative logarithm of the IC50 (pIC50) in [2] of 6.02.
The corresponding values for `COc1cc(/C=C2\N=C(NCCCO)N([C@@H](C)c3ccc(F)cc3)C2=O)ccc1-n1cnc(C)c1` are 141 and 6.79.
Taken in the same sequence, the figures for `COc1cc(/C=C2\N=C(N3CCCC3)N([C@@H](C)c3ccc(F)cc3)C2=O)ccc1-n1cnc(C)c1` were 32 and 6.17.
In the case of `CCCCNC1=N/C(=C\c2ccc(-n3cnc(C)c3)c(OC)c2)C(=O)N1Cc1ccc(F)cc1`, the concentration in data set [3] worked out at 5.9 µM; in data set [4] it was 7.1 µM. Further, the Activity in data set [5] is given as 38%; in data set [6] it was 10%. Besides, in data set [1], the Ratio was determined as 70. Besides, the concentration at 6 h in [7] amounted to 449 ng/g. Further, in data set [8], the Cmax was determined as 2.3 µM. Further, the exposure AUC(0-t) at 6 h in [9] is 10 µM·h. Also, in data set [2], the negative logarithm of the IC50 (pIC50) was 7.07. Further, the Kp at 6 h in [10] was 0.7.
As to `COc1cc(/C=C2\N=C(N)N(Cc3ccc(F)cc3)C2=O)ccc1-n1cnc(C)c1`, the Ratio in data set [1] was found to be 139. The molecule further gave a pIC50 in data set [2] of 6.84.
Regarding `COc1cc([C@H](O)C2CNC(=N)N([C@@H](C)c3ccc(F)cc3)C2=O)ccc1-n1cnc(C)c1` (some centres undefined), the pIC50 in data set [2] was less than 4.70.
With `COc1cc(/C=C2\N=C(NCCCO)N([C@H](C)c3ccc(F)cc3)C2=O)ccc1-n1cnc(C)c1`, the Ratio in [1] was found to be 153. In data set [2], this molecule gave a pIC50 of 6.95.
In turn, `COc1cc(/C=C2\CCCN([C@@H](C)c3ccc(F)cc3)C2=O)ccc1-n1cnc(C)c1` returned an AUC(0-t) at 6 h in data set [11] of 60.4 µM·h.
In the case of `CCN1CCCC(c2ccc(F)cc2)N2C(=O)/C(=C/c3ccc(-n4cnc(C)c4)c(OC)c3)N=C12` (single isomer, unassigned; (-)) [listing 1 of 2 here], the Ratio in data set [1] turned out to be 215.
For the molecule `COc1cc(/C=C2\N=C(N)N([C@@H](C)c3ccc(F)cc3)C2=O)ccc1-n1cnc(C)c1`, the Ratio in data set [1] was 55. The same molecule gave a pIC50 in data set [2] of 6.49.
`COc1cc(Cc2c[nH]c(=N)n([C@@H](C)c3ccc(F)cc3)c2=O)ccc1-n1cnc(C)c1`: the pIC50 in data set [2] is 6.35.
As to `CCN1CCCC(c2ccc(F)cc2)N2C(=O)/C(=C/c3ccc(-n4cnc(C)c4)c(OC)c3)N=C12` (single isomer, unassigned; (-)) [listing 2 of 2 here], in [7], the concentration at 6 h is 275 ng/g. The molecule also had a Cmax in [12] of 4.2 µM. The Activity in [13] is given as 8%. In [9], this molecule showed an AUC(0-t) at 6 h of 16.9 µM·h. In data set [2], this molecule showed a pIC50 of 7.14. Further, the Kp at 6 h in [10] came to 0.3.
As to `COc1cc(/C=C2/C(=O)N([C@@H](C)c3ccc(F)cc3)C(=N)NC2(C)C)ccc1-n1cnc(C)c1`, in [2], the pIC50 was less than 4.70.
Turning to `COc1cc(/C=C2\NC(=O)N([C@@H](C)c3ccc(F)cc3)C2=O)ccc1-n1cnc(C)c1`, in data set [1], the Ratio stood at 141. For the same molecule, in data set [2], the negative-log IC50 (pIC50) was 6.79.
Taken in the same sequence, the figures for `CCCCNC1=N/C(=C\c2ccc(-n3cnc(C)c3)c(OC)c2)C(=O)N1[C@H](C)c1ccc(F)cc1` were 42 and 7.04.
Taken in the same sequence, the figures for `COc1cc(/C=C2\N=C(N)N([C@H](CCO)c3ccc(F)cc3)C2=O)ccc1-n1cnc(C)c1` were 87 and 6.64.
The corresponding values for `CCCCNC1=N/C(=C\c2ccc(-n3cnc(C)c3)c(OC)c2)C(=O)N1[C@@H](C)c1ccc(F)cc1` are 78 and 6.59.
As to `CCNC1=N/C(=C\c2ccc(-n3cnc(C)c3)c(OC)c2)C(=O)N1Cc1ccc(F)cc1`, the Ratio in [1] amounted to 104. This molecule also had a negative logarithm of the IC50 (pIC50) in [2] of 7.14.
The corresponding values for `CCN1CC(c2ccc(F)cc2)N2C(=O)/C(=C/c3ccc(-n4cnc(C)c4)c(OC)c3)N=C12` (single isomer, unassigned; (-)) are 159 and 7.25.
`COc1cc(/C=C2\NC(=O)N([C@H](C)c3ccc(F)cc3)C2=O)ccc1-n1cnc(C)c1` showed a pIC50 in [2] of 5.46.
With `CCNC1=N/C(=C\c2ccc(-n3cnc(C)c3)c(OC)c2)C(=O)N1[C@H](CCO)c1ccc(F)cc1`, the Ratio in data set [1] worked out at 117. In data set [2], this molecule gave a pIC50 of 6.77.
Taken in the same sequence, the figures for `COCCCNC1=N/C(=C\c2ccc(-n3cnc(C)c3)c(OC)c2)C(=O)N1[C@@H](C)c1ccc(F)cc1` were 70 and 6.54.
In data set [2], `COc1cc(/C=c2/c(=O)n([C@@H](C)c3ccc(F)cc3)c3n2CCCN=3)ccc1-n1cnc(C)c1` gave a pIC50 of 5.15.
With `COc1cc(/C=C2\N=C(NCC3CC3)N([C@@H](C)c3ccc(F)cc3)C2=O)ccc1-n1cnc(C)c1`, the Ratio in data set [1] was 71. Further, in data set [2], the negative logarithm of the IC50 (pIC50) was 6.60.
With `CCNC1=N/C(=C\c2ccc(-n3cnc(C)c3)c(OC)c2)C(=O)N1[C@H](C)c1ccc(F)cc1`, in data set [1], the Ratio came to 159. The concentration at 6 h in data set [7] stood at 914 ng/g. In addition, the results for the Activity in data set [14], in data set [15] and in data set [16] were 10%, 12% and 80%, respectively. The same molecule yielded a Cmax in [8] of 2.3 µM. The molecule also displayed an AUC(0-t) at 6 h in [9] of 10.1 µM·h. For the same molecule, in data set [2], the pIC50 was 7.06. Besides, the Kp at 6 h in data set [10] was 1.3.
On to `CCN1CCC(c2ccc(F)cc2)N2C(=O)/C(=C/c3ccc(-n4cnc(C)c4)c(OC)c3)N=C12` (single isomer, unassigned; (+)), for which the Ratio in [1] is 71. In data set [2], the pIC50 was 7.07.
For the molecule `COc1cc(/C=C2\N=C3NCCC(c4ccc(F)cc4)N3C2=O)ccc1-n1cnc(C)c1` (single isomer, unassigned; (+)), the Ratio in data set [1] turned out to be 188. The molecule further had a pIC50 in data set [2] of 6.97.
Take `CCN1CCCC(c2ccc(F)cc2)N2C(=O)/C(=C/c3ccc(-n4cnc(C)c4)c(OC)c3)N=C12` (racemic) [listing 2 of 2 here]: the Ratio in [1] came to 169.
As for `COCCNC1=N/C(=C\c2ccc(-n3cnc(C)c3)c(OC)c2)C(=O)N1[C@@H](C)c1ccc(F)cc1`, in [1], the Ratio was 66. The molecule also showed a pIC50 in data set [2] of 6.52.
As to `COc1cc(/C=C2\N=C(NCC3CC3)N([C@H](C)c3ccc(F)cc3)C2=O)ccc1-n1cnc(C)c1`, the Ratio in data set [1] turned out to be 68. Also, in data set [2], the pIC50 was 6.80.
Taken in the same sequence, the figures for `COc1cc(/C=C2\N=C(N)N([C@H](C)c3ccc(F)cc3)C2=O)ccc1-n1cnc(C)c1` were 65 and 7.03.
Taken in the same sequence, the figures for `CCNC1=N/C(=C\c2ccc(-n3cnc(C)c3)c(OC)c2)C(=O)N1[C@H](CO)c1ccc(F)cc1` were 200 and 7.04.
Taken in the same sequence, the figures for `COc1cc(/C=C2\N=C(NCCO)N([C@H](C)c3ccc(F)cc3)C2=O)ccc1-n1cnc(C)c1` were 27 and 7.20.
Consider `COc1cc(/C=C2\N=C(N)N([C@H](CO)c3ccc(F)cc3)C2=O)ccc1-n1cnc(C)c1`, for which, in data set [1], the Ratio was determined as 113. Also, the pIC50 in [2] was 6.86.
Taken in the same sequence, the figures for `COC1=N/C(=C\c2ccc(-n3cnc(C)c3)c(OC)c2)C(=O)N1[C@@H](C)c1ccc(F)cc1` were 23 and 6.06.
Taken in the same sequence, the figures for `COc1cc(/C=C2\N=C3NCCCC(c4ccc(F)cc4)N3C2=O)ccc1-n1cnc(C)c1` (racemic) were 40 and 6.30.
The corresponding values for `CCNC1=N/C(=C\c2ccc(-n3cnc(C)c3)c(OC)c2)C(=O)N1[C@@H](C)c1ccc(F)cc1` are 97 and 6.66.
With `COc1cc(/C=C2\N=C(NC3CC3)N([C@@H](C)c3ccc(F)cc3)C2=O)ccc1-n1cnc(C)c1`, the Ratio in [1] is 136. The molecule also had a pIC50 in [2] of 6.54.
For `CNC1=N/C(=C\c2ccc(-n3cnc(C)c3)c(OC)c2)C(=O)N1[C@@H](C)c1ccc(F)cc1`, the Ratio in [1] worked out at 25. For the same molecule, the pIC50 in data set [2] was 6.39.
Consider `COc1cc(/C=C2\N=C(NCCO)N([C@@H](C)c3ccc(F)cc3)C2=O)ccc1-n1cnc(C)c1`, for which the Ratio in data set [1] was found to be 79. The pIC50 in data set [2] was 6.66.

The values above are taken from ChEMBL document CHEMBL1221385, “Iminoheterocycles as gamma-secretase modulators” (Bioorg Med Chem Lett, 2010).
